Results reported in the EternaBench riboswitch data.

Test system: MS2 coat protein
Assay: apparent Kd, MS2 coat protein; higher = weaker binding; RNA-MaP array; theophylline 2 mM where present
Procedure, shortened: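 On Illumina sequencing-chip clusters, designs were transcribed by stalled E. coli RNA polymerase and titrated with SNAP-549-labelled MS2 coat protein (0.7 or 1.5 nM, doubling to 3 µM), without and then with constant ligand, in 100 mM Tris-HCl pH 7.5, 80 mM KCl, 4 mM MgCl2, BSA, DTT, yeast tRNA and Tween-20. Apparent Kd is the median of filtered per-cluster curve fits to green signal normalised to red-channel RNA signal and control-cluster median Fmax.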

[1] = designed as: OFF switch for theophylline, no ligand
[2] = ligand present: theophylline, designed as: OFF switch for theophylline
[3] = designed as: ON switch for theophylline, no ligand
[4] = ligand present: theophylline, designed as: ON switch for theophylline

Sequence	apparent Kd [1]	apparent Kd [2]	apparent Kd [3]	apparent Kd [4]
UCCACAUGAGGAUCACCCAUGUAAUCAGAUACCAGUGACGAAAGUCACCCUUGGCAGCUGAUUACUUUAGUUCGAGGGUGUUUGA	102 nM	202 nM		
UCGCAUUGCUGCGAUACCAGACAUGAGGAUCACCCAUGUACCAAGGUACGAAAAUAACAUGUCCCUUGGCAGCGCAGCAAUGCGU	12.8 nM	322 nM		
ACGACGCAUACAGAUACCAGUAGCCGAGAAACAUGAGGAUCACCCAUGUCGAGCGACAACUGCCCUUGGCAGCUGUAUGCGUCAG			8.49 nM	8.34 nM
UUUACAUGAGGAUCACCCAUGUGCCAUGAUACCAGACAUGAAAAUGUCCCUUGGCAGCAUGAAAGAUCCACGUCGGAAACGACGG			176 nM	308 nM
GUUAUGGACCUGGAUACCAGCUGGUACAAGGGCGGUCUACAUGAGGAUCACCCAUGUGUCAGCCCUUGGCAGCCAGCAACCGGCA	9.28 nM	11.8 nM		
GCUGUAAGUGCAGAUACCAGCGUGUUAUAUUUCUAAUGACAUGAGGAUCACCCAUGUAAAUGCCCUUGGCAGCUGCACUUACAGC			16.1 nM	16.9 nM
AGCGGAACGGAAGGGUCCCAAAAUUGUGAUACCAGCCUUGAAUCCGGCCCUUGGCAGCACAUGAGGAUCACCCAUGUACUGCGAU	12.9 nM	39.4 nM		
AUUAAUAGUUGUGAUACCAGACGAACAUGAGGAUCACCCAUGUAACUUUUAGGUGUUGUAGUCCCUUGGCAGCACUAUUUAGUUA			42.7 nM	35.3 nM
AGCGAUAUGCAUGAUACCAGCUACAUGAGGAUCACCCAUGUGCGUCAGUAAUGACUGUGUAGCCCUUGGCAGCAUAGAGCAUGUA	37.6 nM	70.4 nM		
AUGGCGUUGGUGUAGCUGUGAAAUGGCGAUACCAGCGUGGAAACACGCCCUUGGCAGCGCCAAAACAUGAGGAUCACCCAUGUUA	20.1 nM	96.6 nM		
UGAGAUCCUCAUGAUACCAGUGUACUACAUGAGGAUCACCCAUGUAGCAACAUCUGUAGACACCCUUGGCAGCAUGAGACCACGU			18.3 nM	23.7 nM
ACGACGCAUAGUGAUACCAGUACAACAUGAGGAUCACCCAUGUCACAUAUGUUGUAAUAGUGCCCUUGGCAGCACUAUGCGUCAG			155 nM	17.6 nM
UACAUGAGGAUCACCCAUGUAUAGAGGGAUACCAGUGUCAGUGAGCACCCUUGGCAGCCCGCGAACAAUGGGUGCGCUAAAUAGU	30.4 nM	56.9 nM		
UUCAGUACAACAGAUACCAGACAGUACUCUAAAUUGCAACAUGAGGAUCACCCAUGUAUAGUCCCUUGGCAGCUGUAAUGGGUGA			114 nM	174 nM
ACAUGAGGAUCACCCAUGUUCCUCUUUGAUACCAGUGAGUUGUUUCGCCCUUGGCAGCGAGUGUUUGUUUUUUUGUUUUGUUUGG	215 nM	288 nM		
UCACGAGGCCUGGAUACCAGCGACAUGAGGAUCACCCAUGUAUGAGGAUCAGCCAUGUUAUGCCCUUGGCAGCCACGAAGGUCAU	14.6 nM	94.5 nM		
AGACAUGAGGAUCACCCAUGUAGUACGGAUACCAGAUCCAGAUGCGUCCCUUGGCAGCUGUAGUACAGCGUUACAUCGCUCAUAG	37.9 nM	70.7 nM		
UAAAACAUGAGGAUCACCCAUGUAUUUGAUACCAGAGUGAUGAUCCUCCCUUGGCAGCAAAUAACGCAUUGAUUACAAUGCGAAA			42.8 nM	143 nM
ACAUGAACAUGAGGAUCACCCAUGUAUGAUACCAGAAAAGAAGAGUUCCCUUGGCAGCGUACAACACAUGAGGAUCACCCAUGUG			24.1 nM	24.3 nM
GCACCAGGUACGGAUACCAGCUGCCAUAGUUACAUGAGGAUCACCCAUGUGAUCUAUUGUAGCCCUUGGCAGCUGUACCUGGUGC			104 nM	92.4 nM
UGUAUGUGAUUUGAUACCAGACCAACUGGUAAAACAUGAGGAUCACCCAUGUAAACUUGGGUCCCUUGGCAGCAAAUCGCAUACU			80.5 nM	10.9 nM
UACAUGAGGAUCACCCAUGUAUGAAUAGAUACCAGAUAAAAUAAGGUCCCUUGGCAGCUAGUGAAUAAAGGGUGGGUAAAAUAAU	9.22 nM	9.51 nM		
CAAUAAGUAACUGAUACCAGUGUACUGACAUGAGGAUCACCCAUGUUGGGUUUUGUUGUACACCCUUGGCAGCAGAAUCUUAUUG	60.3 nM	80.7 nM		
GAUCCUCAUACGGAUACCAGCGAAUAACAUGAGGAUCACCCAUGUAAUAAAGAAAAUAAAUGCCCUUGGCAGCCGAAUAGAUAGU			166 nM	69.4 nM
GUCAGUAGAACAGAUACCAGUCAAAAGCUGUGAUCUCAUAACAUGAGGAUCACCCAUGUUGACCCUUGGCAGCUGUGGGCGAGGG	19.6 nM	64.6 nM		
UACAUGAGGAUCACCCAUGUAUGAAUGGAUACCAGAUAAAAUAAGGUCCCUUGGCAGCUAGUGAAUCGAGGGUGGGUAUCAUGUU	10.5 nM	11.2 nM		
